According to ChEMBL document CHEMBL1124808, “The synthesis and antiallergy activity of 1-(aryloxy)-4-(4-arylpiperazinyl)-2-butanol derivatives” (1990):

What was measured:
Assay type in all cases: functional
Rattus norvegicus [1] = test: Percent change in volume of foot edema of test compound to that of positive control was determined at a dose of 31.6 mg/kg in rat; -49/-78
Rattus norvegicus [2] = test: Percent change in volume of foot edema of test compound to that of positive control was determined at a dose of 10 mg/kg in rat; -26/-62
Rattus norvegicus [3] = test: Percent change in volume of foot edema of test compound to that of positive control was determined at a dose of 31.6 mg/kg in rat; -23/-81
Rattus norvegicus [4] = test: Percent change in volume of foot edema of test compound to that of positive control was determined at a dose of 31.6 mg/kg in rat; -79/-65
Rattus norvegicus [5] = test: Percent change in volume of foot edema of test compound to that of positive control was determined at a dose of 10 mg/kg in rat; +22/-73
Rattus norvegicus [6] = test: Percent change in volume of foot edema of test compound to that of positive control was determined at a dose of 10 mg/kg in rat; -50/-80
Rattus norvegicus [7] = test: Percent change in volume of foot edema of test compound to that of positive control was determined at a dose of 31.6 mg/kg in rat; -85/-82
Rattus norvegicus [8] = test: Percent change in volume of foot edema of test compound to that of positive control was determined at a dose of 3.16 mg/kg in rat; -34/-79
Rattus norvegicus [9] = test: Percent change in volume of foot edema of test compound to that of positive control was determined at a dose of 31.6 mg/kg in rat; -35/-69
Rattus norvegicus [10] = test: Percent change in volume of foot edema of test compound to that of positive control was determined at a dose of 31.6 mg/kg in rat; -65/-69
Rattus norvegicus [11] = test: Percent change in volume of foot edema of test compound to that of positive control was determined at a dose of 10 mg/kg in rat; -29/-62
Rattus norvegicus [12] = test: Percent change in volume of foot edema of test compound to that of positive control was determined at a dose of 10 mg/kg in rat; -56/-69
Rattus norvegicus [13] = test: Percent change in volume of foot edema of test compound to that of positive control was determined at a dose of 3.16 mg/kg in rat; -9/-69
Rattus norvegicus [14] = test: Percent change in volume of foot edema of test compound to that of positive control was determined at a dose of 31.6 mg/kg in rat; -82/69
Rattus norvegicus [15] = test: Percent change in volume of foot edema of test compound to that of positive control was determined at a dose of 10 mg/kg in rat; +3/-73
Rattus norvegicus [16] = test: Percent change in volume of foot edema of test compound to that of positive control was determined at a dose of 31.6 mg/kg in rat; -69/-78
Rattus norvegicus [17] = test: Percent change in volume of foot edema of test compound to that of positive control was determined at a dose of 10 mg/kg in rat; -38/-69
Rattus norvegicus [18] = test: Percent change in volume of foot edema of test compound to that of positive control was determined at a dose of 31.6 mg/kg in rat; -73/-68
Rattus norvegicus [19] = test: Percent change in volume of foot edema of test compound to that of positive control was determined at a dose of 3.16 mg/kg in rat; -13/-73
Rattus norvegicus [20] = test: Percent change in volume of foot edema of test compound to that of positive control was determined at a dose of 31.6 mg/kg in rat; -30/-81
Rattus norvegicus [21] = test: Percent change in volume of foot edema of test compound to that of positive control was determined at a dose of 31.6 mg/kg in rat; +7/-47
Rattus norvegicus [22] = test: Percent change in volume of foot edema of test compound to that of positive control was determined at a dose of 31.6 mg/kg in rat; -88/-63
Rattus norvegicus [23] = test: Percent change in volume of foot edema of test compound to that of positive control was determined at a dose of 10 mg/kg in rat; -53/-77
Rattus norvegicus [24] = test: Percent change in volume of foot edema of test compound to that of positive control was determined at a dose of 3.16 mg/kg in rat; -18/-77
Rattus norvegicus [25] = test: Percent change in volume of foot edema of test compound to that of positive control was determined at a dose of 31.6 mg/kg in rat; -80/-83
Rattus norvegicus [26] = test: Percent change in volume of foot edema of test compound to that of positive control was determined at a dose of 10 mg/kg in rat; -36/-65
Rattus norvegicus [27] = test: Percent change in volume of foot edema of test compound to that of positive control was determined at a dose of 31.6 mg/kg in rat; -69/-69
Rattus norvegicus [28] = test: Percent change in volume of foot edema of test compound to that of positive control was determined at a dose of 10 mg/kg in rat; -14/-62
Rattus norvegicus [29] = test: Percent change in volume of foot edema of test compound to that of positive control was determined at a dose of 10 mg/kg in rat; -34/-77
Rattus norvegicus [30] = test: Percent change in volume of foot edema of test compound to that of positive control was determined at a dose of 31.6 mg/kg in rat; -67/-63
Rattus norvegicus [31] = test: Percent change in volume of foot edema of test compound to that of positive control was determined at a dose of 31.6 mg/kg in rat; -15/-60
Cavia porcellus = organism: Cavia porcellus; test: Dose that protects 50% of guinea pig from collapse was determined in guinea pig anaphylaxis assay; conditions: read-out: PD50
Summary of the method: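 Guinea pigs dosed by gavage (10 mL/kg) with compound in 0.5% Tween 80/water; reference theophylline 100 mg/kg po. At 1–24 h, exposed in chamber to aerosolized 1% (w/v) egg albumin at 10 L air/min for up to 5 min; protected if no collapse within 5 min. PD50 by Litchfield and Wilcoxon.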

OC(CCN1CCN(c2ccccc2)CC1)COc1cccc(C(F)(F)F)c1 (stereo not drawn) gave a PFA (Rattus norvegicus [1]) of -49 and a PFA (Rattus norvegicus [2]) of -26.
OC(COc1ccccc1)CN1CCN(c2ccccc2)CC1 (stereo not drawn) showed a PFA (Rattus norvegicus [3]) of -23.
COc1ccccc1N1CCN(CCC(O)COc2ccccc2)CC1 (stereo not drawn) showed a PFA (Rattus norvegicus [4]) of -79 and a PFA (Rattus norvegicus [5]) of 22.
In the case of Cc1ccc(N2CCN(CCC(O)COc3ccccc3)CC2)cc1 (stereo not drawn), the PFA (Rattus norvegicus [6]) is reported as -50, the PFA (Rattus norvegicus [7]) is reported as -85 and the PFA (Rattus norvegicus [8]) is reported as -34.
Work on OC(CCN1CCN(c2ccccc2)CC1)COc1cccc2ccccc12 (stereo not drawn) yielded a PFA (Rattus norvegicus [9]) of -35.
OC(CCN1CCN(c2ccccc2)CC1)COc1ccc(-c2ccccc2)cc1 (stereo not drawn) gave a PFA (Rattus norvegicus [10]) of -65 and a PFA (Rattus norvegicus [11]) of -29.
With NC(=O)c1ccc(OCC(O)CCN2CCN(c3ccc(F)cc3)CC2)cc1 (stereo not drawn) the PFA (Rattus norvegicus [12]) was -56, the PFA (Rattus norvegicus [13]) was -9 and the PFA (Rattus norvegicus [14]) was -82.
With COc1cccc(N2CCN(CCC(O)COc3ccccc3)CC2)c1 (stereo not drawn) the PFA (Rattus norvegicus [15]) was 3 and the PFA (Rattus norvegicus [16]) was -69.
NC(=O)c1ccc(OCC(O)CCN2CCN(c3ccccn3)CC2)cc1 (stereo not drawn) showed a PFA (Rattus norvegicus [17]) of -38, a PFA (Rattus norvegicus [18]) of -73 and a PFA (Rattus norvegicus [19]) of -13.
OC(CCN1CC=C(c2ccccc2)CC1)COc1ccccc1 (stereo not drawn) was tested, and the PFA (Rattus norvegicus [20]) was -30.
Work on OC(CCN1CCc2ccccc2C1)COc1ccccc1 (stereo not drawn) yielded a PFA (Rattus norvegicus [21]) of 7.
Work on OC(CCN1CCN(c2ccc(F)cc2)CC1)COc1ccccc1 (stereo not drawn) yielded a PFA (Rattus norvegicus [22]) of -88, a PFA (Rattus norvegicus [23]) of -53 and a PFA (Rattus norvegicus [24]) of -18.
Work on CC(=O)c1ccc(N2CCN(CCC(O)COc3ccccc3)CC2)cc1 (stereo not drawn) yielded a PFA (Rattus norvegicus [25]) of -80 and a PFA (Rattus norvegicus [26]) of -36.
COc1ccccc1OCC(O)CCN1CCN(c2ccccc2)CC1 (stereo not drawn) gave a PFA (Rattus norvegicus [27]) of -69 and a PFA (Rattus norvegicus [28]) of -14.
In the case of COc1ccc(N2CCN(CCC(O)COc3ccccc3)CC2)cc1 (stereo not drawn), the PFA (Rattus norvegicus [29]) is reported as -34 and the PFA (Rattus norvegicus [30]) is reported as -67.
Compound CN(C)CCOC(c1ccccc1)c1ccccc1 [DIPHENHYDRAMINE] has a PFA (Rattus norvegicus [31]) of -15 and an ED50 (Cavia porcellus) of 23.3 mg/kg.
Compound Cn1c(=O)c2nc[nH]c2n(C)c1=O.O [THEOPHYLLINE] has an ED50 (Cavia porcellus) of 75 mg/kg.
